Results from different studies.
Protocols differ between the studies behind these lines.
AGTR1: Type-1 angiotensin II receptor (AGTR1, Homo sapiens, UniProt P30556)
BRAF V600E: Serine/threonine-protein kinase B-raf (BRAF, Homo sapiens, UniProt P15056, V600E)
ADORA3: Adenosine receptor A3 (ADORA3, Homo sapiens, UniProt P0DMS8)
ELANE: Neutrophil elastase (ELANE, Homo sapiens, UniProt P08246)
Blk: Tyrosine-protein kinase Blk (Blk, Mus musculus, UniProt P16277)
DRD2: D(2) dopamine receptor (DRD2, Homo sapiens, UniProt P14416)
PARP16: Protein mono-ADP-ribosyltransferase PARP16 (PARP16, Homo sapiens, UniProt Q8N5Y8)
NPY1R: Neuropeptide Y receptor type 1 (NPY1R, Homo sapiens, UniProt P25929)

`O=C(c1ccc(Cl)cc1)N(Cc1ccccc1)C1CCCCC1` has an inhibition of -0.9% (AGTR1; cell-free assay; 10 µM).
For `Cc1ccc(C(CS(=O)(=O)c2ccccc2)=NNc2nc(-c3ccc(OCCCCOc4ccc(-c5csc(NN=C(CS(=O)(=O)c6ccccc6)c6ccc(C)cc6)n5)cc4)cc3)cs2)cc1`, the inhibition was 57% (BRAF V600E; enzyme activity, inhibitor, ATP luminescence; 0.1 µM).
For `CN(C)C1CCN(CC#Cc2nn(C3CCCC3)c3nc(NCc4ccccc4)ncc23)C1` (stereo not shown), the inhibition was 31% (Ephrin type-B receptor 2 (EPHB2, Homo sapiens, UniProt P29323); enzyme activity, inhibitor, FRET; 10 µM).
With `O=C(Nc1ccc(S(=O)(=O)N2CCC(Cl)CC2)cc1)c1ccc([N+](=O)[O-])o1` the inhibition was 6% (ADORA3; ligand displacement, radioligand; 10 µM).
With `CCCCN1CCCn2c1nc1c2c(=O)n(C)c(=O)n1C` the inhibition was 12% (ADORA3; ligand displacement, radioligand; 10 µM, cell membranes).
`Cc1ccc(CNC(=O)[C@H](CCc2ccccc2)NC(=O)[C@H](CCc2ccccc2)NC(=O)[C@H](CCc2ccccc2)NC(=O)c2cnc(C)cn2)cc1` has an inhibition of -8% (ELANE; enzyme activity, inhibitor; 100 µM).
`O=C(CSc1nc2nccnc2c(=O)n1CCc1ccccc1)Nc1nccs1` has an inhibition of 9% (Phosphatidylinositol 4-kinase type 2-alpha (PI4K2A, Homo sapiens, UniProt Q9BTU6); enzyme activity, inhibitor; 10 µM).
`CNC(=O)c1cc(Oc2ccc(NC(=O)Nc3ccc(Cl)c(C(F)(F)F)c3)cc2)ccn1` gave an inhibition of -25% (Blk; enzyme activity, inhibitor; 0.3 µM).
For `Cc1ccc(C(C)C)c(OCC(O)CN2CCN(c3ccccc3F)CC2)c1` (stereo not shown), the inhibition was 32.3% (DRD2; enzyme activity, inhibitor; 10 µM).
For `O=C1CCCc2c(O)cccc2N1`, the inhibition was 0% (PARP16; enzyme activity, inhibitor; 10 µM).
`CCC(C)N1CCCn2c1nc1c2c(=O)n(C)c(=O)n1C` (stereo not shown) gave an inhibition of 14% (ADORA3; ligand displacement, radioligand; 10 µM, cell membranes).
For `Cc1ccc(Nc2nccc(N(C)c3ccc4c(C)n(C)nc4c3)n2)cc1S(N)(=O)=O`, the inhibition was 11% (Dual specificity mitogen-activated protein kinase kinase 4 (Map2k4, Mus musculus, UniProt P47809); enzyme activity, inhibitor; 0.3 µM).
The inhibition of `COc1cc2c(cc1OC)-c1nnnn1CCC2` is reported as 83% (PARP16; enzyme activity, inhibitor; 10 µM).
With `CCC(=O)c1ccc(OCC(O)CN2CCN(S(=O)(=O)N3CCCCC3)CC2)cc1` (stereo not shown) the inhibition was 6.8% (DRD2; enzyme activity, inhibitor; 10 µM).
The inhibition of `O=C(c1ccc(F)cc1)N(Cc1ccccc1)C1CCCCC1` is reported as -9% (NPY1R; cell-free assay; 10 µM).
`O=C1N=C(N2CCCCN2)S/C1=C\c1ccc(F)cc1O` has an inhibition of less than 10% (NPY1R; ligand displacement, radioligand; 10 µM).
With `COc1ccc(-c2ccc(CNCC(O)c3ccccc3)o2)cc1Cl` (stereo not shown) the inhibition was 46% (DRD2; enzyme activity, inhibitor; 10 µM).
With `CCCCn1c(=O)c2[nH]c(C34CC5CC(CC3C5)C4)nc2n(CCCO)c1=O` the inhibition was 39% (ADORA3; ligand displacement, radioligand; 10 µM, cell membranes).
With `O=C(CCN1CCC(O)(c2ccc(F)cc2)C1)c1ccc2c(c1)OCCO2` (stereo not shown) the inhibition was 41.3% (DRD2; enzyme activity, inhibitor; 10 µM).
For `O=C1NCCCc2c(O)cccc21`, the inhibition was 0% (PARP16; enzyme activity, inhibitor; 10 µM).
The inhibition of `CN(C(=O)N(C)C1C2CC3CC(C2)CC1C3)c1ccc(F)c(F)c1F` (stereo not shown) is reported as less than 1% (ephB (Mycobacterium tuberculosis, UniProt I6YC03); enzyme activity, inhibitor; 10 nM).
`CN1CCCn2c1nc1c2c(=O)n(C)c(=O)n1C` gave an inhibition of 3% (ADORA3; ligand displacement, radioligand; 10 µM, cell membranes).
`COc1cc(NC(C)=O)c(Cl)cc1C(=O)Nc1nccs1` has an inhibition of 4.8% (AGTR1; cell-free assay; 10 µM).
For `Cc1ccc(C(CS(=O)(=O)c2ccccc2)=NN=C2N=C(c3ccc(Br)cc3)CS2)cc1`, the inhibition was 61% (BRAF V600E; enzyme activity, inhibitor, ATP luminescence; 0.1 µM).
`CCN(CC)CCNC(=O)c1c(C)[nH]c(/C=C2\C(=O)Nc3ccc(F)cc32)c1C` has an inhibition of 36% (Blk; enzyme activity, inhibitor; 0.3 µM).
For `O=C(c1cccc(Cl)c1)N1CCN(CCNc2cc(=O)oc3ccccc23)CC1`, the inhibition was -1.9% (DRD2; enzyme activity, inhibitor; 10 µM).
With `Oc1cccc(Nc2nc(-c3ccc(F)cc3F)cs2)c1` the inhibition was -7.2% (AGTR1; cell-free assay; 10 µM).
`Cc1ccc(C(CS(=O)(=O)c2ccccc2)=NNC2=NC(=O)C(=NNc3ccccc3)S2)cc1` gave an inhibition of 32% (BRAF V600E; enzyme activity, inhibitor, ATP luminescence; 10 nM).
`CNCc1ccc(-c2cc(-c3nc(-c4ccc(S(=O)(=O)C(C)C)cc4)cnc3N)on2)cc1` has an inhibition of 36% (Blk; enzyme activity, inhibitor; 2 µM).
The inhibition of `COc1cc2c3c(c1OC)-c1cc4c(cc1CC3N(C)CC2)OCO4` (racemic) is reported as 62% (5-hydroxytryptamine receptor 1E (HTR1E, Homo sapiens, UniProt P28566); ligand displacement, radioligand; 10 µM).
For `NC(=S)NN=C(CS(=O)(=O)c1ccccc1)c1ccc(F)cc1`, the inhibition was 34% (BRAF V600E; enzyme activity, inhibitor, ATP luminescence; 10 nM).
`CC(=O)c1nn(CC(=O)N2C[C@H](F)C[C@H]2C(=O)Nc2cccc(Br)n2)c2ccc(-c3cnc(C)nc3)cc12` gave an inhibition of 0.7% (ELANE; enzyme activity, inhibitor; 10 µM).
`CC(C)N1CCCn2c1nc1c2c(=O)n(C)c(=O)n1C` has an inhibition of 8% (ADORA3; ligand displacement, radioligand; 10 µM, cell membranes).
For `C[C@@]1(c2cccc(Nc3ccc(C4CC4)nc3)c2Cl)CC(=O)N(C2CCOCC2)C(=N)N1`, the inhibition was 52% (Beta-secretase 1 (BACE1, Homo sapiens, UniProt P56817); enzyme activity, inhibitor, FRET; 10 µM).
`CC(=O)N[C@H]1CSSC[C@@H](C(=O)N[C@@H](Cc2c[nH]c3ccccc23)C(N)=O)NC(=O)[C@@H](Cc2ccccc2)NC(=O)[C@H](CCCNC(=N)N)NC1=O` has an inhibition of 45% (Melanocortin receptor 3 (MC3R, Homo sapiens, UniProt P41968); ligand displacement, radioligand; 10 µM, 40 min).
`OC(CNCc1cccc(Oc2nnnn2-c2ccccc2)c1)c1ccccc1` (stereo not shown) gave an inhibition of 35.6% (DRD2; enzyme activity, inhibitor; 10 µM).
The inhibition of `Cc1ccc(C(CS(=O)(=O)c2ccccc2)=NNC(N)=S)cc1` is reported as 46% (BRAF V600E; enzyme activity, inhibitor, ATP luminescence; 0.1 µM).
For `C=CCN1CCCn2c1nc1c2c(=O)n(C)c(=O)n1C`, the inhibition was 17% (ADORA3; ligand displacement, radioligand; 10 µM, cell membranes).
`O=C1C2CCCN2C(=O)N1CCCCN1CCN(c2cccc(C(F)(F)F)c2)CC1` (stereo not shown) has an inhibition of 10% (DRD2; enzyme activity, inhibitor; 10 µM).
With `Cc1ccc(C(CS(=O)(=O)c2ccccc2)=NNc2nc(C)c(N=Nc3ccccc3)s2)cc1` the inhibition was 85% (BRAF V600E; enzyme activity, inhibitor, ATP luminescence; 10 µM).
`COCCOc1ccc(N2CCN(CCn3ncc4c3nc(N)n3nc(-c5ccco5)nc43)CC2)cc1` gave an inhibition of 35% (ADORA3; ligand displacement, radioligand; 10 µM, cell membranes).
`Cc1ccc(C(CS(=O)(=O)c2ccccc2)=NN=C2N=C(c3ccc(C)cc3)CS2)cc1` has an inhibition of 86% (BRAF V600E; enzyme activity, inhibitor, ATP luminescence; 10 µM).
With `CC(=O)Nc1ccc(N2C(=O)CC(NCCc3ccccc3)C2=O)cc1` (stereo not shown) the inhibition was 37.8% (DRD2; enzyme activity, inhibitor; 10 µM).
For `C#CCN1CCCn2c1nc1c2c(=O)n(C)c(=O)n1C`, the inhibition was 11% (ADORA3; ligand displacement, radioligand; 10 µM, cell membranes).
`Cc1ccc(C(CS(=O)(=O)c2ccccc2)=NNC2=NC(=O)C(=NNc3ccc([N+](=O)[O-])cc3)S2)cc1` gave an inhibition of 89% (BRAF V600E; enzyme activity, inhibitor, ATP luminescence; 10 µM).
`Cn1cnc(Br)c1C1=CN(c2ncnc3[nH]cnc23)CCS1` has an inhibition of 90.4% (Serine/threonine-protein kinase Nek5 (NEK5, Homo sapiens, UniProt Q6P3R8); enzyme activity, inhibitor, radiometric; 2 µM).
